The record followed here is ChEMBL document CHEMBL4004800, “Thiol-Based Probe for Electrophilic Natural Products Reveals That Most of the Ammosamides Are Artifacts” (J Nat Prod, 2017).

Series [1] concerns HCT-116. The series can be described thus: Cytotoxicity against human HCT116 cells assessed as growth inhibition by MTS assay. It is filed as functional, cell-based. In a few lines: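 HCT-116 colorectal cells, cultured as in earlier work, were tested by colorimetric MTS assay. Compounds were supplied in DMSO from a 10 mg mL⁻¹ stock. IC50 came from a four-parameter sigmoidal fit, and values are averages of three measurements. Controls were DMSO (negative) and etoposide (positive, 4 mg mL⁻¹ stock in DMSO).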
(In general: Formazan colour is commonly taken as a measure of viable cells.)

In series [2] the test system is HCT-116. Briefly: Cytotoxicity against human HCT116 cells assessed as growth inhibition at 78.125 ug/ml by MTS assay relative to control. It is filed as functional. As to conditions: read-out: GI.
For the next series, the system named is HCC44. The series can be described thus: Cytotoxicity against human HCC44 cells. It is filed as functional, cell-based.
In the next series the test system is Escherichia coli. The series can be described thus: Antibacterial activity against Escherichia coli MG1655 at 10 ug after 48 hrs by disk diffusion method. As to conditions: K-12 substr. MG1655. It counts as functional. In a few lines:
(§1)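 Kirby–Bauer disk diffusion on LB agar swabbed with inocula from 24 h LB (pH 7.0) precultures grown at rt, 200 rpm. Each 6 mm paper disc carried 10 μg compound, applied as […] in MeOH and dried before placement. Controls were MeOH (10 μL) as negative and ciprofloxacin 5 μg as positive. Plates were incubated 48 h.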
For orientation: A growth-free zone around the sample is the usual read-out of agar diffusion tests.

The nature of series [3]: Drug metabolism assessed as compound formation from ammosamide C. It counts as physicochemical. In a few lines: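 Ammosamide C TFA salt kept at rt in seawater-based A1 medium pH 10.0 (1.0 mg/500 μL; pH 6.8 control), PBS pH 10 (2.0 mg/1.0 mL), saturated NaHCO₃ pH 8.1 (2.0 mg/1.0 mL), or PBS pH 10 with 7 equiv L-cysteine. Products followed over days by analytical C18 ELSD-UV/vis-HPLC (1–60% CH₃CN, 0.1% formic acid), plus LC-HRMS for the buffer reactions.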

The subject of another series is Bacillus oceanisediminis. The series can be described thus: Antibacterial activity against Bacillus oceanisediminis CNY-977 at 10 ug after 48 hrs by disk diffusion method. It is filed as functional. The essentials:
as §1

Series [4] in a line: Stability of the compound in culture medium.
Series [5] can be described thus: Drug metabolism assessed as half life for ammosamide B formation. It counts as physicochemical.
The mark [6] stands for this setting: Homo sapiens, HCT-116, read-out: IC50.

Active and inactive are the calls of the source. The rule behind the calls is not given here.

Turning to `CNC(=O)c1cc(C(N)=O)nc2c1C(=O)C(=O)C(Cl)=C2N`, the IC50 result in the series with HCT-116 [1] (hct-116) is given as “Not Active”. Besides, in the series with HCT-116 [2], the inhibition of growth at 78.125 µg/mL stood at 97%.
In the case of `CCCCCC/N=C1\c2cc(C(N)=O)nc3c(N)c(Cl)c(N)c(c23)N1C`, the IC50 with HCC44 came to 0.5 µM.
As for `CN1/C(=N/c2ccc(Cl)cc2)c2cc(C(N)=O)nc3c(N)c(Cl)c(N)c1c23`, in the series on HCT-116 [1] (setting [6]), the IC50 was 39 µM.
In the case of `CN1C(=S)c2cc(C(N)=O)nc3c(N)c(Cl)c(N)c1c23`, the IC50 entry in the series with HCT-116 [1] (hct-116) was “Not Active”. For the same molecule, the inhibition of growth at 78.125 µg/mL with HCT-116 [2] was determined as 19%. Also, the outcome in the series with Escherichia coli was Active.
Consider `CC(=O)NCCSC1=[N+](C)c2c(N)c(Cl)c(N)c3nc(C(N)=O)cc1c23`, for which the IC50 entry with HCT-116 [1] (hct-116) was “Not Active”. In addition, the inhibition of growth at 78.125 µg/mL in the series on HCT-116 [2] is 26%.
`CCCNC1=[N+](C)c2c(N)c(Cl)c(N)c3nc(C(N)=O)cc1c23`: the IC50 in the series with HCT-116 [1] (setting [6]) is 6.8 µM.
Consider `CN1C(=O)c2cc(C(N)=O)nc3c(N)c(Cl)c(N)c1c23` [AMMOSAMIDE B], for which the concentration for half-maximal inhibition (IC50) in the series on HCT-116 [1] (setting [6]) is 29 µM. Also, the Drug metabolism entry in series [3] is given as “Metabolite_Detected”. Also, in the series with Escherichia coli, the outcome was Active.
In the series on HCC44, `CC(C)/N=C1\c2cc(C(N)=O)nc3c(N)c(Cl)c(N)c(c23)N1C` came in with an IC50 of 1.1 µM.
`C[N+]1=Cc2cc(C(N)=O)nc3c(N)c(Cl)c(N)c1c23`: the outcome in the series with Bacillus oceanisediminis and with Escherichia coli was Active. Also, the Stability entry in series [4] is “Stable”. For the same molecule, the t1/2 in series [5] came out at 240 h. In addition, the IC50 in the series on HCT-116 [1] (setting [6]) is 5.5 µM.
As to `COc1cc([C@@H]2c3cc4c(cc3[C@@H](O[C@@H]3O[C@@H]5CO[C@@H](C)O[C@H]5[C@H](O)[C@H]3O)[C@H]3COC(=O)[C@H]23)OCO4)cc(OC)c1O` [ETOPOSIDE], the IC50 with HCT-116 [1] (setting [6]) lay within 0.49 to 4.9 µM.

In general, IC50 refers to the concentration needed to halve the response being measured.
